Data reported in ChEMBL document CHEMBL1122702, “Radiohalogen-labeled imaging agents. 3. Compounds for measurement of brain blood flow by emission tomography” (J Med Chem, 1984).

Legend:
Assay type in all cases: ADME, organism-based
Rattus norvegicus [1] = organism: Rattus norvegicus; test: The distribution of the 131 I-labeled compound at 30 min was evaluated in rat brain as Percent of injected dose per gram in the organ; details: in vivo, 0.5 h
Summary of the method: (§1)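 Male Sprague-Dawley rats (200–300 g, free access to food and water), lightly ether-anesthetized and restrained, received a 0.2 mL saline tail-vein bolus of 10–20 μCi 131I-labeled compound. They were decapitated at the stated time, and organs were excised, weighed and gamma-counted. Percent injected dose was determined against a calibrated external standard made by serial dilution of the injectate. n = 1–4 rats.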

Rattus norvegicus [2] = organism: Rattus norvegicus; test: The distribution of the 131 I-labeled compound at 30 min was evaluated in rat heart as Percent of injected dose in the total organ; details: in vivo, 0.5 h; summary of the method: as §1
Rattus norvegicus [3] = organism: Rattus norvegicus; test: The distribution of the 131 I-labeled compound at 30 min was evaluated in rat heart as Percent of injected dose per gram in the organ; details: in vivo, 0.5 h; summary of the method: as §1
Rattus norvegicus [4] = organism: Rattus norvegicus; test: The distribution of the 131 I-labeled compound at 30 min was evaluated in rat kidney as Percent of injected dose in the total organ; details: in vivo, 0.5 h; summary of the method: as §1
Rattus norvegicus [5] = organism: Rattus norvegicus; test: The distribution of the 131 I-labeled compound at 30 min was evaluated in rat kidney as Percent of injected dose per gram in the organ; details: in vivo, 0.5 h; summary of the method: as §1
Rattus norvegicus [6] = organism: Rattus norvegicus; test: The distribution of the 131 I-labeled compound at 30 min was evaluated in rat liver as Percent of injected dose in the total organ; details: in vivo, 0.5 h; summary of the method: as §1
Rattus norvegicus [7] = organism: Rattus norvegicus; test: The distribution of the 131 I-labeled compound at 30 min was evaluated in rat liver as Percent of injected dose per gram in the organ; details: in vivo, 0.5 h; summary of the method: as §1
Rattus norvegicus [8] = organism: Rattus norvegicus; test: The distribution of the 131 I-labeled compound at 30 min was evaluated in rat lung as Percent of injected dose per gram in the organ; details: in vivo, 0.5 h; summary of the method: as §1
Rattus norvegicus [9] = organism: Rattus norvegicus; test: The distribution of the 131 I-labeled compound at 5 min was evaluated in rat brain as Percent of injected dose in the total organ; details: in vivo; summary of the method: as §1
Rattus norvegicus [10] = organism: Rattus norvegicus; test: The distribution of the 131 I-labeled compound at 5 min was evaluated in rat brain as Percent of injected dose per gram in the organ; details: in vivo; summary of the method: as §1
Rattus norvegicus [11] = organism: Rattus norvegicus; test: The distribution of the 131 I-labeled compound at 5 min was evaluated in rat heart as Percent of injected dose in the total organ; details: in vivo; summary of the method: as §1
Rattus norvegicus [12] = organism: Rattus norvegicus; test: The distribution of the 131 I-labeled compound at 5 min was evaluated in rat heart as Percent of injected dose per gram in the organ; details: in vivo; summary of the method: as §1
Rattus norvegicus [13] = organism: Rattus norvegicus; test: The distribution of the 131 I-labeled compound at 5 min was evaluated in rat kidney as Percent of injected dose in the total organ; details: in vivo; summary of the method: as §1
Rattus norvegicus [14] = organism: Rattus norvegicus; test: The distribution of the 131 I-labeled compound at 5 min was evaluated in rat kidney as Percent of injected dose per gram in the organ; details: in vivo; summary of the method: as §1
Rattus norvegicus [15] = organism: Rattus norvegicus; test: The distribution of the 131 I-labeled compound at 5 min was evaluated in rat liver as Percent of injected dose in the total organ; details: in vivo; summary of the method: as §1
Rattus norvegicus [16] = organism: Rattus norvegicus; test: The distribution of the 131 I-labeled compound at 5 min was evaluated in rat liver as Percent of injected dose per gram in the organ; details: in vivo; summary of the method: as §1
Rattus norvegicus [17] = organism: Rattus norvegicus; test: The distribution of the 131 I-labeled compound at 5 min was evaluated in rat lung as Percent of injected dose per gram in the organ; details: in vivo; summary of the method: as §1
Rattus norvegicus [18] = organism: Rattus norvegicus; test: The distribution of the 131 I-labeled compound at 30 min was evaluated in rat blood as Percent of injected dose per gram in the organ; details: in vivo, 0.5 h; summary of the method: as §1
Rattus norvegicus [19] = organism: Rattus norvegicus; test: Ratio of distribution of the [131I]-labeled compound at 30 min in rat brain over uptake in blood; details: 0.5 h
Summary of the method: (§2)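 Male Sprague-Dawley rats (200–300 g, fed ad libitum), ether-anesthetized, got a tail-vein bolus of 0.2 mL saline containing 10–20 μCi 131I compound and were decapitated at the stated time. Organs were weighed and gamma-counted against a serially diluted external standard. Organ/blood ratio was calculated from % dose per gram of organ. Animal numbers per time point were 1–4.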

Rattus norvegicus [20] = organism: Rattus norvegicus; test: Ratio of distribution of the [131I]-labeled compound at 30 min in rat heart over uptake in blood; details: other tissue, 0.5 h; summary of the method: as §2
Rattus norvegicus [21] = organism: Rattus norvegicus; test: Ratio of distribution of the [131I]-labeled compound at 30 min in rat liver over uptake in blood; details: other tissue, 0.5 h; summary of the method: as §2
Rattus norvegicus [22] = organism: Rattus norvegicus; test: Ratio of distribution of the [131I]-labeled compound at 30 min in rat lung over uptake in blood; details: other tissue, 0.5 h; summary of the method: as §2
Rattus norvegicus [23] = organism: Rattus norvegicus; test: Ratio of distribution of the [131I]-labeled compound at 5 min in rat brain over uptake in blood; summary of the method: as §2
Rattus norvegicus [24] = organism: Rattus norvegicus; test: Ratio of distribution of the [131I]-labeled compound at 5 min in rat heart over uptake in blood; details: other tissue; summary of the method: as §2
Rattus norvegicus [25] = organism: Rattus norvegicus; test: Ratio of distribution of the [131I]-labeled compound at 5 min in rat liver over uptake in blood; details: other tissue; summary of the method: as §2
Rattus norvegicus [26] = organism: Rattus norvegicus; test: Ratio of distribution of the [131I]-labeled compound at 5 min in rat lung over uptake in blood; details: other tissue; summary of the method: as §2
Rattus norvegicus [27] = organism: Rattus norvegicus; test: The distribution of the 131 I-labeled compound at 5 min was evaluated in rat blood as Percent of injected dose per gram in the organ; details: in vivo; summary of the method: as §1
Rattus norvegicus [28] = organism: Rattus norvegicus; test: The distribution of the 131 I-labeled compound at 30 min was evaluated in rat brain as Percent of injected dose in the total organ; details: in vivo, 0.5 h; summary of the method: as §1

Compound | Dose (Rattus norvegicus [1]) [%] | Dose (Rattus norvegicus [2]) [%] | Dose (Rattus norvegicus [3]) [%] | Dose (Rattus norvegicus [6]) [%] | Dose (Rattus norvegicus [7]) [%] | Dose (Rattus norvegicus [8]) [%] | Dose (Rattus norvegicus [9]) [%] | Dose (Rattus norvegicus [10]) [%] | Dose (Rattus norvegicus [11]) [%] | Dose (Rattus norvegicus [12]) [%] | Dose (Rattus norvegicus [15]) [%] | Dose (Rattus norvegicus [16]) [%] | Dose (Rattus norvegicus [17]) [%] | Dose (Rattus norvegicus [18]) [%] | Ratio (Rattus norvegicus [19]) | Ratio (Rattus norvegicus [20]) | Ratio (Rattus norvegicus [21]) | Ratio (Rattus norvegicus [22]) | Ratio (Rattus norvegicus [23]) | Ratio (Rattus norvegicus [24]) | also measured
CCN(CC)C(C)Cc1cc(OC)c(I)cc1OC (centres undefined) | 0.13 | 0.2 | 0.14 | 4.3 | 0.32 | 1.2 | 0.78 | 0.39 | 0.4 | 0.35 | 6 | 0.46 | 2 | 0.06 | 4.3 | 2.3 | 8.1 | 20 | 5.6 | 5 | Dose (Rattus norvegicus [4]): 1.1%; Dose (Rattus norvegicus [5]): 0.39%; Dose (Rattus norvegicus [13]): 1.8%; Dose (Rattus norvegicus [14]): 0.69%; Ratio (Rattus norvegicus [25]): 5.5; Ratio (Rattus norvegicus [26]): 29; Dose (Rattus norvegicus [27]): 0.07%; Dose (Rattus norvegicus [28]): 0.26%
CNC(C)Cc1cc(OC)c(I)cc1OC (centres undefined) | 0.62 | 0.32 | 0.53 | 11 | 1.8 | 3.2 | 0.97 | 0.57 | 0.65 | 0.93 | 5.3 | 0.76 | 5.9 | 0.28 | 2.2 | 1.9 | 6.4 | 11.4 | 4.1 | 6.6 | Ratio (Rattus norvegicus [25]): 5.4; Ratio (Rattus norvegicus [26]): 42; Dose (Rattus norvegicus [27]): 0.14%; Dose (Rattus norvegicus [28]): 1%
COc1cc(CC(C)NC(C)C)c(OC)cc1I (centres undefined) | 0.3 | 0.29 | 0.44 | 6 | 1.2 | 2.8 | 1.2 | 0.66 | 0.79 | 1.2 | 7.2 | 1.1 | 7.7 | 0.23 | 1.3 | 1.9 | 5.2 | 12 | 2.6 | 4.8 | Ratio (Rattus norvegicus [25]): 4.4; Ratio (Rattus norvegicus [26]): 31; Dose (Rattus norvegicus [27]): 0.25%; Dose (Rattus norvegicus [28]): 0.52%
COc1cc(CC(C)NCc2ccccc2)c(OC)cc1I (centres undefined) | 0.5 | 0.34 | 0.5 | 5.4 | 0.95 | 5 | 1.1 | 0.64 | 0.77 | 1.1 | 4 | 0.72 | 8.3 | 0.2 | 2.5 | 2.5 | 4.7 | 25 | 5.3 | 9.2 | Ratio (Rattus norvegicus [25]): 6; Ratio (Rattus norvegicus [26]): 69; Dose (Rattus norvegicus [27]): 0.12%; Dose (Rattus norvegicus [28]): 0.9%
CCCCCCNC(C)Cc1cc(OC)c(I)cc1OC (centres undefined) | 0.57 | 0.25 | 0.36 | 9.4 | 1.6 | 4.3 | 0.63 | 0.37 | 1.5 | 2.1 | 4.6 | 0.58 | 7.5 | 0.17 | 3.4 | 2.1 | 9.4 | 25 | 2.3 | 13 | Ratio (Rattus norvegicus [25]): 5.4; Ratio (Rattus norvegicus [26]): 47; Dose (Rattus norvegicus [27]): 0.16%; Dose (Rattus norvegicus [28]): 0.97%
